Measured values published in ChEMBL document CHEMBL1157665, “Novel 4-thiazolidinone derivatives as potential antifungal and antibacterial drugs” (2010).
Values after ≈ are worked out from the molar mass of the structure shown.

Legend:
Aspergillus niger [1] = assay: Antifungal activity against Aspergillus niger ATCC 6275 after 72 hrs by serial sub-cultivation method; type: functional; conditions: ATCC 6275, 72 h
In short: (§1)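 MFC was found by serial sub-cultivation of 2 µl into plates holding 100 µl broth per well, then incubation 72 h at 28 °C. MFC is the lowest concentration with no visible growth, taken as 99.5% killing of the original inoculum. Spore inocula came from malt agar cultures washed with 0.85% saline and 0.1% Tween 80.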

Aspergillus versicolor [2] = assay: Antifungal activity against Aspergillus versicolor ATCC 11730 after 72 hrs by serial dilution method; type: functional; conditions: ATCC 11730, 72 h
In short: (§2)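 Fungi were kept on malt agar at 4 °C and sub-cultured monthly. Spores were washed off the agar with sterile 0.85% saline containing 0.1% Tween 80 (v/v). Modified microdilution in 96-well plates. MIC is the lowest concentration with no visible growth under the binocular microscope. Inoculum checked on malt agar for contamination and validity.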

Aspergillus versicolor [3] = assay: Antifungal activity against Aspergillus versicolor ATCC 11730 after 72 hrs by serial sub-cultivation method; type: functional; conditions: ATCC 11730, 72 h; in short: as §1
Aspergillus flavus [4] = assay: Antifungal activity against Aspergillus flavus ATCC 9643 after 72 hrs by serial dilution method; type: functional; conditions: ATCC 9643, 72 h; in short: as §2
Aspergillus flavus [5] = assay: Antifungal activity against Aspergillus flavus ATCC 9643 after 72 hrs by serial sub-cultivation method; type: functional; conditions: ATCC 9643, 72 h; in short: as §1
Fulvia fulva [6] = assay: Antifungal activity against Fulvia fulva TK 5318 after 72 hrs by serial dilution method; type: functional; conditions: TK 5318, 72 h; in short: as §2
Fulvia fulva [7] = assay: Antifungal activity against Fulvia fulva TK 5318 after 72 hrs by serial sub-cultivation method; type: functional; conditions: TK 5318, 72 h; in short: as §1
Bacillus cereus [8] = assay: Antibacterial activity against Bacillus cereus clinical isolate after 24 hrs; type: functional
In short: (§3)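 Broth microdilution MIC in 96-well plates. Compounds in LB broth with bacterial inoculum of 1.0 × 10^4 cfu per well, from suspensions adjusted with sterile saline to 1.0 × 10⁵ CFU/ml. Incubated 24 h at […] as printed. MIC taken as the lowest concentration with no visible growth under the binocular microscope. OD at 655 nm also read against blank. Streptomycin and ampicillin as positive controls. Duplicate, repeated three times.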

Bacillus cereus [9] = assay: Antibacterial activity against Bacillus cereus clinical isolate after 72 hrs by serial sub-cultivation method; type: functional
In short: (§4)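 MBC was found by serial sub-cultivation of 2 µl from the MIC wells into plates holding 100 µl broth per well, then incubation for 72 h. MBC is the lowest concentration with no visible growth, i.e. 99.5% killing of the original inoculum. Bacterial inoculum was 1.0 × 10^4 cfu per well in LB broth. Duplicate, repeated three times.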

Micrococcus flavus [10] = assay: Antibacterial activity against Micrococcus flavus ATCC 10240 after 24 hrs; type: functional; conditions: ATCC 10240, 24 h; in short: as §3
Micrococcus flavus [11] = assay: Antibacterial activity against Micrococcus flavus ATCC 10240 after 72 hrs by serial sub-cultivation method; type: functional; conditions: ATCC 10240, 72 h; in short: as §4
Staphylococcus aureus [12] = assay: Antibacterial activity against Staphylococcus aureus ATCC 6538 after 24 hrs; type: functional; conditions: ATCC 6538, 24 h; in short: as §3
Staphylococcus aureus [13] = assay: Antibacterial activity against Staphylococcus aureus ATCC 6538 after 72 hrs by serial sub-cultivation method; type: functional; conditions: ATCC 6538, 72 h; in short: as §4
Escherichia coli [14] = assay: Antibacterial activity against Escherichia coli ATCC 35210 after 24 hrs; type: functional; conditions: ATCC 35210, 24 h; in short: as §3
Escherichia coli [15] = assay: Antibacterial activity against Escherichia coli ATCC 35210 after 72 hrs by serial sub-cultivation method; type: functional; conditions: ATCC 35210, 72 h; in short: as §4
Pseudomonas aeruginosa [16] = assay: Antibacterial activity against Pseudomonas aeruginosa ATCC 27853 after 24 hrs; type: functional; conditions: ATCC 27853, 24 h; in short: as §3
Pseudomonas aeruginosa [17] = assay: Antibacterial activity against Pseudomonas aeruginosa ATCC 27853 after 72 hrs by serial sub-cultivation method; type: functional; conditions: ATCC 27853, 72 h; in short: as §4
Proteus mirabilis [18] = assay: Antibacterial activity against Proteus mirabilis after 24 hrs; type: functional; in short: as §3
Proteus mirabilis [19] = assay: Antibacterial activity against Proteus mirabilis after 72 hrs by serial sub-cultivation method; type: functional; in short: as §4
Salmonella typhimurium [20] = assay: Antibacterial activity against Salmonella Typhimurium ATCC 13311 after 24 hrs; type: functional, Salmonella enterica subsp. enterica serovar Typhimurium; conditions: Salmonella enterica, ATCC 13311, 24 h; in short: as §3
Salmonella typhimurium [21] = assay: Antibacterial activity against Salmonella Typhimurium ATCC 13311 after 72 hrs by serial sub-cultivation method; type: functional, Salmonella enterica subsp. enterica serovar Typhimurium; conditions: Salmonella enterica, ATCC 13311, 72 h; in short: as §4
Listeria monocytogenes [22] = assay: Antibacterial activity against Listeria monocytogenes NCTC 7973 after 24 hrs; type: functional; conditions: NCTC 7973, 24 h; in short: as §3
Listeria monocytogenes [23] = assay: Antibacterial activity against Listeria monocytogenes NCTC 7973 after 72 hrs by serial sub-cultivation method; type: functional; conditions: NCTC 7973, 72 h; in short: as §4
Talaromyces funiculosus [24] = assay: Antifungal activity against Penicillium funiculosum ATCC 36839 after 72 hrs by serial dilution method; type: functional; conditions: ATCC 36839, 72 h; in short: as §2
Talaromyces funiculosus [25] = assay: Antifungal activity against Penicillium funiculosum ATCC 36839 after 72 hrs by serial sub-cultivation method; type: functional; conditions: ATCC 36839, 72 h; in short: as §1
Penicillium ochrochloron [26] = assay: Antifungal activity against Penicillium ochrochloron ATCC 9112 after 72 hrs by serial dilution method; type: functional; conditions: ATCC 9112, 72 h; in short: as §2
Penicillium ochrochloron [27] = assay: Antifungal activity against Penicillium ochrochloron ATCC 9112 after 72 hrs by serial sub-cultivation method; type: functional; conditions: ATCC 9112, 72 h; in short: as §1
Trichoderma viride [28] = assay: Antifungal activity against Trichoderma viride IAM 5061 after 72 hrs by serial dilution method; type: functional; conditions: IAM 5061, 72 h; in short: as §2
Trichoderma viride [29] = assay: Antifungal activity against Trichoderma viride IAM 5061 after 72 hrs by serial sub-cultivation method; type: functional; conditions: IAM 5061, 72 h; in short: as §1
Aspergillus niger [30] = assay: Antifungal activity against Aspergillus niger ATCC 6275 after 72 hrs by serial dilution method; type: functional; conditions: ATCC 6275, 72 h; in short: as §2
Aspergillus fumigatus [31] = assay: Antifungal activity against Aspergillus fumigatus plant isolate after 72 hrs by serial dilution method
Aspergillus fumigatus [32] = assay: Antifungal activity against Aspergillus fumigatus plant isolate after 72 hrs by serial sub-cultivation method

| SMILES | MFC (Aspergillus niger [1]) [µM] | MIC (Aspergillus versicolor [2]) [µM] | MFC (Aspergillus versicolor [3]) [µM] | MIC (Aspergillus flavus [4]) [µM] | MFC (Aspergillus flavus [5]) [µM] | MIC (Fulvia fulva [6]) [µM] | MFC (Fulvia fulva [7]) [µM] | MIC (Bacillus cereus [8]) [µM] | MBC (Bacillus cereus [9]) [µM] | MIC (Micrococcus flavus [10]) [µM] | MBC (Micrococcus flavus [11]) [µM] | MIC (Staphylococcus aureus [12]) [µM] | MBC (Staphylococcus aureus [13]) [µM] | MIC (Escherichia coli [14]) [µM] | MBC (Escherichia coli [15]) [µM] | MIC (Pseudomonas aeruginosa [16]) [µM] | MBC (Pseudomonas aeruginosa [17]) [µM] | MIC (Proteus mirabilis [18]) [µM] | MBC (Proteus mirabilis [19]) [µM] | MIC (Salmonella typhimurium [20]) [µM] | other results |
| --- | --- | --- | --- | --- | --- | --- | --- | --- | --- | --- | --- | --- | --- | --- | --- | --- | --- | --- | --- | --- | --- |
| O=C1N/C(=N/c2nc(C34CC5CC(CC(C5)C3)C4)cs2)S/C1=C\c1ccccc1[N+](=O)[O-] | 21.5 (≈ 10 µg/mL) | 10.8 (≈ 5.04 µg/mL) | 16.1 (≈ 7.51 µg/mL) | 16.1 (≈ 7.51 µg/mL) | 21.5 (≈ 10 µg/mL) | 5.4 (≈ 2.52 µg/mL) | 10.8 (≈ 5.04 µg/mL) | 10.8 (≈ 5.04 µg/mL) | 21.5 (≈ 10 µg/mL) | 21.5 (≈ 10 µg/mL) | 43 (≈ 20.1 µg/mL) | 16.1 (≈ 7.51 µg/mL) | 21.5 (≈ 10 µg/mL) | 21.5 (≈ 10 µg/mL) | 43 (≈ 20.1 µg/mL) | 21.5 (≈ 10 µg/mL) | 43 (≈ 20.1 µg/mL) | 43 (≈ 20.1 µg/mL) | 64.5 (≈ 30.1 µg/mL) | 21.5 (≈ 10 µg/mL) | MBC (Salmonella typhimurium [21]): 43 µM (≈ 20.1 µg/mL); MIC (Listeria monocytogenes [22]): 21.5 µM (≈ 10 µg/mL); MBC (Listeria monocytogenes [23]): 43 µM (≈ 20.1 µg/mL); MIC (Talaromyces funiculosus [24]): 10.8 µM (≈ 5.04 µg/mL); MFC (Talaromyces funiculosus [25]): 21.5 µM (≈ 10 µg/mL); MIC (Penicillium ochrochloron [26]): 10.8 µM (≈ 5.04 µg/mL); MFC (Penicillium ochrochloron [27]): 21.5 µM (≈ 10 µg/mL); MIC (Trichoderma viride [28]): 10.8 µM (≈ 5.04 µg/mL); MFC (Trichoderma viride [29]): 21.5 µM (≈ 10 µg/mL); MIC (Aspergillus niger [30]): 16.1 µM (≈ 7.51 µg/mL); MIC (Aspergillus fumigatus [31]): 10.8 µM (≈ 5.04 µg/mL); MFC (Aspergillus fumigatus [32]): 21.5 µM (≈ 10 µg/mL) |
| O=C1N/C(=N/c2nc(C34CC5CC(CC(C5)C3)C4)cs2)S/C1=C\c1ccc(O)cc1 | 22.9 (≈ 10 µg/mL) | 17.2 (≈ 7.53 µg/mL) | 22.9 (≈ 10 µg/mL) | 11.5 (≈ 5.03 µg/mL) | 22.9 (≈ 10 µg/mL) | 11.5 (≈ 5.03 µg/mL) | 22.9 (≈ 10 µg/mL) | 17.2 (≈ 7.53 µg/mL) | 22.9 (≈ 10 µg/mL) | 22.9 (≈ 10 µg/mL) | 45.8 (≈ 20 µg/mL) | 17.2 (≈ 7.53 µg/mL) | 45.8 (≈ 20 µg/mL) | 22.9 (≈ 10 µg/mL) | 45.8 (≈ 20 µg/mL) | 22.9 (≈ 10 µg/mL) | 45.8 (≈ 20 µg/mL) | 45.8 (≈ 20 µg/mL) | 68.7 (≈ 30.1 µg/mL) | 11.5 (≈ 5.03 µg/mL) | MBC (Salmonella typhimurium [21]): 17.2 µM (≈ 7.53 µg/mL); MIC (Listeria monocytogenes [22]): 22.9 µM (≈ 10 µg/mL); MBC (Listeria monocytogenes [23]): 45.8 µM (≈ 20 µg/mL); MIC (Talaromyces funiculosus [24]): 17.2 µM (≈ 7.53 µg/mL); MFC (Talaromyces funiculosus [25]): 22.9 µM (≈ 10 µg/mL); MIC (Penicillium ochrochloron [26]): 17.2 µM (≈ 7.53 µg/mL); MFC (Penicillium ochrochloron [27]): 22.9 µM (≈ 10 µg/mL); MIC (Trichoderma viride [28]): 11.5 µM (≈ 5.03 µg/mL); MFC (Trichoderma viride [29]): 22.9 µM (≈ 10 µg/mL); MIC (Aspergillus niger [30]): 11.5 µM (≈ 5.03 µg/mL); MIC (Aspergillus fumigatus [31]): 11.5 µM (≈ 5.03 µg/mL); MFC (Aspergillus fumigatus [32]): 22.9 µM (≈ 10 µg/mL) |
